Tests used:
Assay type in all cases: ADME, organism-based
[1] = Oral bioavailability in Sprague-Dawley rat at 10 mg/kg; details: in vivo
[2] = tested on: Rattus norvegicus; test: Free plasma concentration in Sprague-Dawley rat at 10 mg/kg, po after 4 hrs; details: in vivo
Summary of the method: (§1)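 Sprague-Dawley rats given one 10 mg/kg oral dose in 1% Tween 80, 2% HPMC, 97% water. Plasma drug levels followed over time, giving Cmax, time to Cmax and AUC. Free concentration derived using the fraction unbound from rapid equilibrium dialysis.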

[3] = AUC in Sprague-Dawley rat at 10 mg/kg, po; details: in vivo; summary of the method: as §1
[4] = Volume of distribution at steady state in Sprague-Dawley rat at 2 mg/kg, iv; details: in vivo, read-out: Vdss
Summary of the method: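 Sprague-Dawley rats dosed intravenously at 2 mg/kg in 100% DMSO. Plasma clearance, steady-state volume of distribution and terminal half-life derived from the plasma concentration-time profile.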

[5] = Cmax in Sprague-Dawley rat at 10 mg/kg, po after 4 hrs; set-up: dose 10 mg/kg, route oral; details: in vivo; summary of the method: as §1

- bioavailability [1]: 82%
- Cp(f) [2]: 0.43 µM
- AUC [3]: 568 µM·h
- Vd [4]: 0.18 L/kg
- Cmax [5]: 57.6 µM
Structure (SMILES): C[C@](O)(CO)c1ccc(-c2ncc(S(=O)(=O)c3ccc(N)nc3)s2)c(Cl)c1

Source: ChEMBL document CHEMBL3576811, “Small Molecule Disruptors of the Glucokinase-Glucokinase Regulatory Protein Interaction: 5. A Novel Aryl Sulfone Series, Optimization Through Conformational Analysis” (J Med Chem, 2015)
